Source: ChEMBL document CHEMBL1157895, “Truxillic acid derivatives act as peroxisome proliferator-activated receptor gamma activators” (Bioorg Med Chem Lett, 2010)
The source made the active and inactive calls. The calls are words filed in the database; no cut-off is given here.

Tests used:
Assay type in all cases: functional
[1] = target: T1, Peroxisome proliferator-activated receptor gamma (Homo sapiens, UniProt P37231); assay: (§1) Agonist activity at human PPARgamma at 10 uM by Gal4 transactivation assay relative to pioglitazone
T1 sequence (P37231 whole entry): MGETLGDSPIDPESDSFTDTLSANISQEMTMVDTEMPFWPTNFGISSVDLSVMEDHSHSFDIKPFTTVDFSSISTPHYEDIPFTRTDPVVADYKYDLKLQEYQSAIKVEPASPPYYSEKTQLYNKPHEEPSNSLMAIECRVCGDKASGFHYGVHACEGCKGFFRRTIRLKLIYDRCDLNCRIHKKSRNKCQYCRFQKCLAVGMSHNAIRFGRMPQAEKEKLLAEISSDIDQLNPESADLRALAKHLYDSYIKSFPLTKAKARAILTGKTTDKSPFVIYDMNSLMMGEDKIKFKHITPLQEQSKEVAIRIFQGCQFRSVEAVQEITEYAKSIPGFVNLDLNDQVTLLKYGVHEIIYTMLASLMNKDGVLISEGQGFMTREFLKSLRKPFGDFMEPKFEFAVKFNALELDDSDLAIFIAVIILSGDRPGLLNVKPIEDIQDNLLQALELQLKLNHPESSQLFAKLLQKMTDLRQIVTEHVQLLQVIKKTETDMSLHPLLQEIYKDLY
Outline: (§2)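 Cell-based Gal4-hybrid transactivation assay with a luciferase reporter for human PPARγ. Compounds were tested at 10 µM. Activation is expressed relative to 1 µM pioglitazone, which was set as 100% activation. Values are the mean and standard deviation of at least three independent experiments.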

[2] = target: T2, Peroxisome proliferator-activated receptor alpha (Homo sapiens) (UniProt Q07869); assay: Agonist activity at human PPARalpha at 10 uM by Gal4 transactivation assay relative to pioglitazone
T2 sequence (whole entry): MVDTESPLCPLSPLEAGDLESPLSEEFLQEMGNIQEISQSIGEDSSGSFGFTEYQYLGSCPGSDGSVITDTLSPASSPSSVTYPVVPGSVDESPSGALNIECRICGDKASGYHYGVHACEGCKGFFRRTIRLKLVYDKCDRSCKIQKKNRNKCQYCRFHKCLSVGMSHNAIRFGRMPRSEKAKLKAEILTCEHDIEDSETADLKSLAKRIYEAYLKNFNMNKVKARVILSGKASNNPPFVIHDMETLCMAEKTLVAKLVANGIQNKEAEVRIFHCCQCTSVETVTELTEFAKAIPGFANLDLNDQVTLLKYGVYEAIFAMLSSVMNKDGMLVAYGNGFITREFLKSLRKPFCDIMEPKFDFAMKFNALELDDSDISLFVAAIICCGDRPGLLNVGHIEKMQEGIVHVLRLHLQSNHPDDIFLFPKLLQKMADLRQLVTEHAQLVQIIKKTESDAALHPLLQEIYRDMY

[3] = target: T3, Peroxisome proliferator-activated receptor delta (Homo sapiens) (UniProt Q03181); assay: Agonist activity at human PPARdelta at 10 uM by Gal4 transactivation assay relative to pioglitazone
T3 sequence (whole entry): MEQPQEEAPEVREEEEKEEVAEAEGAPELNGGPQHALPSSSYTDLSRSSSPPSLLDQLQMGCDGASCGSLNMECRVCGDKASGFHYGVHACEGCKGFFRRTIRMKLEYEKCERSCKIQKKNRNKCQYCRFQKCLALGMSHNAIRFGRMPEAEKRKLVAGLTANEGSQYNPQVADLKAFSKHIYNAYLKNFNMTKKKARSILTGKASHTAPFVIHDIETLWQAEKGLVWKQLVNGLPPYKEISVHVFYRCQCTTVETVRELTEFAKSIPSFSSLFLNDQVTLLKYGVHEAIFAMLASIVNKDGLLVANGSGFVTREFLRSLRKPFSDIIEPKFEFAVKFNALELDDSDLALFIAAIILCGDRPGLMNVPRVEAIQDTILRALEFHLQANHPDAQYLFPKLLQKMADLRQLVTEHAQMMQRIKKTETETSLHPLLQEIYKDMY

[4] = target: T1, Peroxisome proliferator-activated receptor gamma; assay: Agonist activity at human PPARgamma by Gal4 transactivation assay
Outline: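 Human PPARγ Gal4-hybrid luciferase reporter transactivation assay. EC50 was calculated from concentration-response data, with maximum activation taken at the highest tested concentration.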

[5] = target: T4, Peroxisome proliferator-activated receptor gamma (Homo sapiens) (UniProt P37231); assay: as §1; outline: as §2
T4 sequence (whole entry): T1 sequence (P37231 whole entry)

Compound	EC50 [1]	Activity [2]	Activity [3]	EC50 [4] [µM]	Activity [5] [%]
Cc1ccccc1OC(=O)C1C(c2ccccc2)C(C(=O)O)C1c1ccccc1 (stereo not given)		inactive	inactive	10	138
CC(C)CCOC(=O)C1C(c2ccccc2)C(C(=O)O)C1c1ccccc1 (stereo not given)		inactive	inactive	4.8	71
COC(=O)C1C(c2ccccc2)C(C(=O)OC)C1c1ccccc1 (stereo not given)	Not Active	inactive	inactive		
CCCCCCCOC(=O)C1C(c2ccccc2)C(C(=O)O)C1c1ccccc1 (stereo not given)		inactive	inactive	8.6	153
Cc1cccc(OC(=O)C2C(c3ccccc3)C(C(=O)O)C2c2ccccc2)c1 (stereo not given)		inactive	inactive	3.3	123
COC(=O)C1C(c2ccccc2)C(C(=O)OCc2ccccc2)C1c1ccccc1 (stereo not given)	Not Active	inactive	inactive		
CCCCCCCCOC(=O)C1C(c2ccccc2)C(C(=O)O)C1c1ccccc1 (stereo not given)		inactive	inactive	9.3	100
CCCCCCOC(=O)C1C(c2ccccc2)C(C(=O)O)C1c1ccccc1 (stereo not given)		inactive	inactive	3.6	66
O=C(O)C1C(c2ccccc2)C(C(=O)Oc2ccc(O)cc2)C1c1ccccc1 (stereo not given)	Not Active	inactive	inactive		

More lines, now with the values ahead:

EC50 [1]	Activity [2]	Activity [3]	EC50 [4] [µM]	Activity [5] [%]	Compound
Not Active	inactive	inactive			CC(C)OC(=O)C1C(c2ccccc2)C(C(=O)O)C1c1ccccc1 (stereo not given)
Not Active	inactive	inactive			O=C(O)C1C(c2ccccc2)C(C(=O)N2CCOCC2)C1c1ccccc1 (stereo not given)
Not Active	inactive	inactive			O=C(O)C1C(c2ccccc2)C(C(=O)OCCO)C1c1ccccc1 (stereo not given)
	inactive	inactive	> 10	23	CCC(C)OC(=O)C1C(c2ccccc2)C(C(=O)O)C1c1ccccc1 (stereo not given)
Not Active	inactive	inactive			O=C(O)C1C(c2ccccc2)C(C(=O)O)C1c1ccccc1 (stereo not given)
Not Active	inactive	inactive			O=C(O)C1C(c2ccccc2)C(C(=O)N2CCCCC2)C1c1ccccc1 (stereo not given)
Not Active	inactive	inactive			O=C(O)C1C(c2ccccc2)C(C(=O)OCCCO)C1c1ccccc1 (stereo not given)
